Measurements from ChEMBL document CHEMBL5058577, “EUbOPEN Chemogenomics Library 2 (Multiplex)” (2022).

Test system: U2OS
Assay: Multiplex assay against U2OS
Assay type: toxicity, cell-based
Conditions: human
Method in brief: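 Per cents of healthy-nucleus cells form the tubulin, mitochondrial-mass and membrane-permeability phenotype values. Live cells were stained at seeding with Hoechst33342, BioTracker Green Microtubule Cytoskeleton Dye, MitoTracker Red and Annexin V Alexa Fluor 680. After compound addition they were imaged on a CQ1 microscope at 37°C and 5% CO2, and CellPathfinder machine-learning gating split them into Hoechst high-intensity objects or normal cells, normal cells into healthy, pyknosed or fragmented nuclei, and pyknosed cells into mitotic or apoptotic.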

[1] = 12 h, 1 µM, compound concentration 1 uM, replicate 1
[2] = 12 h, 1 µM, compound concentration 1 uM, replicate 2
[3] = 12 h, 10 µM, compound concentration 10 uM, replicate 1
[4] = 12 h, 10 µM, compound concentration 10 uM, replicate 2
[5] = 24 h, 1 µM, compound concentration 1 uM, replicate 1
[6] = 24 h, 1 µM, compound concentration 1 uM, replicate 2
[7] = 24 h, 10 µM, compound concentration 10 uM, replicate 1
[8] = 24 h, 10 µM, compound concentration 10 uM, replicate 2
[9] = 48 h, 1 µM, compound concentration 1 uM, replicate 1
[10] = 48 h, 1 µM, compound concentration 1 uM, replicate 2
[11] = 48 h, 10 µM, compound concentration 10 uM, replicate 1
[12] = 48 h, 10 µM, compound concentration 10 uM, replicate 2

c1cc(OCCCN2CCCCC2)ccc1CN1CCCCC1 [JNJ-5207852]
Population Apoptotic (%) [1]: 76% | Population Fragmented Nuclei (%) [1]: 29% | Population Healthy Nuclei (%) [1]: 65% | Population Hoechst High Intensity Objects (%) [1]: 2% | Population Membrane Permeable-Phenotype (%) [1]: 5% | Population Mitochondria Different-Phenotype (%) [1]: 3% | Population Mitotic Cells (%) [1]: 23% | Population Normal (%) [1]: 97% | Population Pyknosed Nuclei (%) [1]: 5% | Population Tubulin-Different-Phenotype (%) [1]: 3% | Total Cell Count [1]: 253 | Population Apoptotic (%) [2]: 58% | Population Fragmented Nuclei (%) [2]: 25% | Population Healthy Nuclei (%) [2]: 62% | Population Hoechst High Intensity Objects (%) [2]: 0% | Population Membrane Permeable-Phenotype (%) [2]: 7% | Population Mitotic Cells (%) [2]: 41% | Population Normal (%) [2]: 99% | Population Pyknosed Nuclei (%) [2]: 11% | Total Cell Count [2]: 106 | Population Apoptotic (%) [3]: 73% | Population Fragmented Nuclei (%) [3]: 34% | Population Healthy Nuclei (%) [3]: 57% | Population Hoechst High Intensity Objects (%) [3]: 2% | Population Membrane Permeable-Phenotype (%) [3]: 5% | Population Mitochondria Different-Phenotype (%) [3]: 3% | Population Mitotic Cells (%) [3]: 26% | Population Normal (%) [3]: 97% | Population Pyknosed Nuclei (%) [3]: 8% | Population Tubulin-Different-Phenotype (%) [3]: 3% | Total Cell Count [3]: 228 | Population Apoptotic (%) [4]: 85% | Population Fragmented Nuclei (%) [4]: 13% | Population Healthy Nuclei (%) [4]: 80% | Population Hoechst High Intensity Objects (%) [4]: 4% | Population Membrane Permeable-Phenotype (%) [4]: 7% | Population Mitochondria Different-Phenotype (%) [4]: 9% | Population Mitotic Cells (%) [4]: 14% | Population Normal (%) [4]: 95% | Population Pyknosed Nuclei (%) [4]: 6% | Population Tubulin-Different-Phenotype (%) [4]: 6% | Total Cell Count [4]: 120 | Population Apoptotic (%) [5]: 84% | Population Fragmented Nuclei (%) [5]: 25% | Population Healthy Nuclei (%) [5]: 65% | Population Hoechst High Intensity Objects (%) [5]: 1% | Population Membrane Permeable-Phenotype (%) [5]: 3% | Population Mitochondria Different-Phenotype (%) [5]: 2% | Population Mitotic Cells (%) [5]: 16% | Population Normal (%) [5]: 98% | Population Pyknosed Nuclei (%) [5]: 8% | Population Tubulin-Different-Phenotype (%) [5]: 2% | Total Cell Count [5]: 287 | Population Apoptotic (%) [6]: 66% | Population Fragmented Nuclei (%) [6]: 21% | Population Healthy Nuclei (%) [6]: 68% | Population Hoechst High Intensity Objects (%) [6]: 0% | Population Membrane Permeable-Phenotype (%) [6]: 4% | Population Mitotic Cells (%) [6]: 33% | Population Normal (%) [6]: 100% | Population Pyknosed Nuclei (%) [6]: 10% | Population Tubulin-Different-Phenotype (%) [6]: 4% | Total Cell Count [6]: 119 | Population Apoptotic (%) [7]: 82% | Population Fragmented Nuclei (%) [7]: 28% | Population Healthy Nuclei (%) [7]: 62% | Population Hoechst High Intensity Objects (%) [7]: 1% | Population Membrane Permeable-Phenotype (%) [7]: 4% | Population Mitochondria Different-Phenotype (%) [7]: 3% | Population Mitotic Cells (%) [7]: 17% | Population Normal (%) [7]: 98% | Population Pyknosed Nuclei (%) [7]: 8% | Population Tubulin-Different-Phenotype (%) [7]: 3% | Total Cell Count [7]: 271 | Population Apoptotic (%) [8]: 84% | Population Fragmented Nuclei (%) [8]: 10% | Population Healthy Nuclei (%) [8]: 80% | Population Membrane Permeable-Phenotype (%) [8]: 8% | Population Mitochondria Different-Phenotype (%) [8]: 5% | Population Mitotic Cells (%) [8]: 15% | Population Tubulin-Different-Phenotype (%) [8]: 8% | Total Cell Count [8]: 157 | Population Apoptotic (%) [9]: 82% | Population Fragmented Nuclei (%) [9]: 21% | Population Healthy Nuclei (%) [9]: 69% | Population Hoechst High Intensity Objects (%) [9]: 2% | Population Membrane Permeable-Phenotype (%) [9]: 4% | Population Mitochondria Different-Phenotype (%) [9]: 2% | Population Mitotic Cells (%) [9]: 17% | Population Normal (%) [9]: 97% | Population Pyknosed Nuclei (%) [9]: 8% | Population Tubulin-Different-Phenotype (%) [9]: 4% | Total Cell Count [9]: 400 | Population Apoptotic (%) [10]: 76% | Population Fragmented Nuclei (%) [10]: 19% | Population Healthy Nuclei (%) [10]: 71% | Population Hoechst High Intensity Objects (%) [10]: 3% | Population Membrane Permeable-Phenotype (%) [10]: 9% | Population Mitochondria Different-Phenotype (%) [10]: 4% | Population Mitotic Cells (%) [10]: 23% | Population Normal (%) [10]: 96% | Population Tubulin-Different-Phenotype (%) [10]: 3% | Total Cell Count [10]: 152 | Population Apoptotic (%) [11]: 86% | Population Fragmented Nuclei (%) [11]: 22% | Population Healthy Nuclei (%) [11]: 70% | Population Hoechst High Intensity Objects (%) [11]: 2% | Population Membrane Permeable-Phenotype (%) [11]: 7% | Population Mitochondria Different-Phenotype (%) [11]: 3% | Population Mitotic Cells (%) [11]: 13% | Population Normal (%) [11]: 97% | Population Pyknosed Nuclei (%) [11]: 6% | Population Tubulin-Different-Phenotype (%) [11]: 5% | Total Cell Count [11]: 345 | Population Apoptotic (%) [12]: 93% | Population Fragmented Nuclei (%) [12]: 14% | Population Healthy Nuclei (%) [12]: 78% | Population Hoechst High Intensity Objects (%) [12]: 1% | Population Membrane Permeable-Phenotype (%) [12]: 6% | Population Mitochondria Different-Phenotype (%) [12]: 2% | Population Mitotic Cells (%) [12]: 6% | Population Normal (%) [12]: 98% | Population Tubulin-Different-Phenotype (%) [12]: 4% | Total Cell Count [12]: 245

Cc1ccc(F)cc1C(=O)Nc1ccc(C(=O)N2Cc3cccn3Cc3ccccc32)c(Cl)c1 [LIXIVAPTAN]
Population Apoptotic (%) [1]: 69% | Population Fragmented Nuclei (%) [1]: 32% | Population Healthy Nuclei (%) [1]: 55% | Population Hoechst High Intensity Objects (%) [1]: 3% | Population Membrane Permeable-Phenotype (%) [1]: 9% | Population Mitochondria Different-Phenotype (%) [1]: 9% | Population Mitotic Cells (%) [1]: 30% | Population Normal (%) [1]: 96% | Population Pyknosed Nuclei (%) [1]: 11% | Population Tubulin-Different-Phenotype (%) [1]: 7% | Total Cell Count [1]: 230 | Population Apoptotic (%) [2]: 84% | Population Fragmented Nuclei (%) [2]: 8% | Population Healthy Nuclei (%) [2]: 82% | Population Membrane Permeable-Phenotype (%) [2]: 14% | Population Mitochondria Different-Phenotype (%) [2]: 10% | Population Mitotic Cells (%) [2]: 15% | Population Pyknosed Nuclei (%) [2]: 8% | Population Tubulin-Different-Phenotype (%) [2]: 11% | Total Cell Count [2]: 150 | Population Apoptotic (%) [3]: 59% | Population Fragmented Nuclei (%) [3]: 34% | Population Healthy Nuclei (%) [3]: 49% | Population Hoechst High Intensity Objects (%) [3]: 5% | Population Membrane Permeable-Phenotype (%) [3]: 79% | Population Mitochondria Different-Phenotype (%) [3]: 42% | Population Mitotic Cells (%) [3]: 40% | Population Normal (%) [3]: 94% | Population Pyknosed Nuclei (%) [3]: 16% | Population Tubulin-Different-Phenotype (%) [3]: 85% | Total Cell Count [3]: 203 | Population Apoptotic (%) [4]: 47% | Population Fragmented Nuclei (%) [4]: 13% | Population Healthy Nuclei (%) [4]: 69% | Population Membrane Permeable-Phenotype (%) [4]: 63% | Population Mitochondria Different-Phenotype (%) [4]: 55% | Population Mitotic Cells (%) [4]: 52% | Population Tubulin-Different-Phenotype (%) [4]: 77% | Total Cell Count [4]: 119 | Population Apoptotic (%) [5]: 86% | Population Fragmented Nuclei (%) [5]: 26% | Population Healthy Nuclei (%) [5]: 64% | Population Hoechst High Intensity Objects (%) [5]: 1% | Population Membrane Permeable-Phenotype (%) [5]: 9% | Population Mitochondria Different-Phenotype (%) [5]: 9% | Population Mitotic Cells (%) [5]: 13% | Population Normal (%) [5]: 98% | Population Pyknosed Nuclei (%) [5]: 8% | Population Tubulin-Different-Phenotype (%) [5]: 4% | Total Cell Count [5]: 257 | Population Apoptotic (%) [6]: 57% | Population Fragmented Nuclei (%) [6]: 14% | Population Healthy Nuclei (%) [6]: 81% | Population Hoechst High Intensity Objects (%) [6]: 4% | Population Membrane Permeable-Phenotype (%) [6]: 11% | Population Mitochondria Different-Phenotype (%) [6]: 13% | Population Mitotic Cells (%) [6]: 42% | Population Normal (%) [6]: 95% | Population Pyknosed Nuclei (%) [6]: 4% | Population Tubulin-Different-Phenotype (%) [6]: 7% | Total Cell Count [6]: 171 | Population Apoptotic (%) [7]: 59% | Population Fragmented Nuclei (%) [7]: 30% | Population Healthy Nuclei (%) [7]: 50% | Population Hoechst High Intensity Objects (%) [7]: 4% | Population Membrane Permeable-Phenotype (%) [7]: 65% | Population Mitochondria Different-Phenotype (%) [7]: 63% | Population Mitotic Cells (%) [7]: 40% | Population Normal (%) [7]: 95% | Population Pyknosed Nuclei (%) [7]: 18% | Population Tubulin-Different-Phenotype (%) [7]: 75% | Total Cell Count [7]: 207 | Population Apoptotic (%) [8]: 66% | Population Fragmented Nuclei (%) [8]: 14% | Population Healthy Nuclei (%) [8]: 67% | Population Membrane Permeable-Phenotype (%) [8]: 54% | Population Mitochondria Different-Phenotype (%) [8]: 67% | Population Mitotic Cells (%) [8]: 33% | Population Tubulin-Different-Phenotype (%) [8]: 66% | Total Cell Count [8]: 119 | Population Apoptotic (%) [9]: 87% | Population Fragmented Nuclei (%) [9]: 24% | Population Healthy Nuclei (%) [9]: 64% | Population Hoechst High Intensity Objects (%) [9]: 1% | Population Membrane Permeable-Phenotype (%) [9]: 9% | Population Mitochondria Different-Phenotype (%) [9]: 6% | Population Mitotic Cells (%) [9]: 12% | Population Normal (%) [9]: 98% | Population Pyknosed Nuclei (%) [9]: 11% | Population Tubulin-Different-Phenotype (%) [9]: 5% | Total Cell Count [9]: 378 | Population Apoptotic (%) [10]: 95% | Population Fragmented Nuclei (%) [10]: 10% | Population Healthy Nuclei (%) [10]: 79% | Population Hoechst High Intensity Objects (%) [10]: 3% | Population Membrane Permeable-Phenotype (%) [10]: 13% | Population Mitochondria Different-Phenotype (%) [10]: 11% | Population Mitotic Cells (%) [10]: 5% | Population Normal (%) [10]: 96% | Population Pyknosed Nuclei (%) [10]: 10% | Total Cell Count [10]: 206 | Population Apoptotic (%) [11]: 75% | Population Fragmented Nuclei (%) [11]: 32% | Population Healthy Nuclei (%) [11]: 37% | Population Hoechst High Intensity Objects (%) [11]: 5% | Population Membrane Permeable-Phenotype (%) [11]: 49% | Population Mitochondria Different-Phenotype (%) [11]: 40% | Population Mitotic Cells (%) [11]: 25% | Population Normal (%) [11]: 94% | Population Pyknosed Nuclei (%) [11]: 29% | Population Tubulin-Different-Phenotype (%) [11]: 44% | Total Cell Count [11]: 232 | Population Apoptotic (%) [12]: 92% | Population Fragmented Nuclei (%) [12]: 18% | Population Healthy Nuclei (%) [12]: 58% | Population Hoechst High Intensity Objects (%) [12]: 12% | Population Membrane Permeable-Phenotype (%) [12]: 60% | Population Mitochondria Different-Phenotype (%) [12]: 52% | Population Mitotic Cells (%) [12]: 7% | Population Normal (%) [12]: 87% | Population Pyknosed Nuclei (%) [12]: 23% | Population Tubulin-Different-Phenotype (%) [12]: 57% | Total Cell Count [12]: 137
